We go through two molecules from ChEMBL document CHEMBL1125658, “Synthesis and properties of some peptide analogues of actinomycin D” (1991).

For orientation: MIC means the least concentration at which growth counts as inhibited. A low value points to a more susceptible organism.

Converted amounts (≈) assume the structure as drawn. Starred links: 1 amine or outer side, 2 acyl side, 3 side chain; linkers in the order of their positions; H or OH if unused. Positions of bridges follow the written chain, without caps; N, C: chain ends. Non-standard residues stand in square brackets, D forms with d. Residues, ends and D or L forms follow the SMILES beside them. Chains are numbered I, II in the order given. Actinocin(1to9) = Cc1c2oc3c(C)ccc(C(=O)[*:2])c3nc-2c(C(=O)[*:1])c(N)c1=O; NMeV = CN[C@H](C(=O)O)C(C)C; Sar = CNCC(=O)O

What all share (type): functional
One test has as its system Bacillus subtilis. The test is described as follows: Compound was tested for its antibacterial activity against Bacillus subtilis. Summed up:
(§1)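 Overnight culture in trypticase soy broth at 37 °C, 0.1 mL subcultured into 50 mL fresh TSB and grown 8 h. Then 0.1 mL of the rapidly growing culture was diluted into a further 50 mL TSB. 0.1 mL of this dilution inoculated into 2 mL TSB per tube for MIC determination.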

In a further test the test system is Staphylococcus aureus. Nature of the test: Compound was tested for its antibacterial activity against Staphylococcus aureus. The essentials:
as §1

For a further test, the system named is Mus musculus. The test is described as follows: Compound was tested in vivo for its antitumor activity against B16 melanocarcinoma in mice by determining its median survival time at dose of 0.256 mg/Kg.

On to `Cc1c2oc3c(C)ccc(C(=O)N[C@@H]4C(=O)N[C@H](C(C)C)C(=O)N5CCC[C@H]5C(=O)N(C)CC(=O)N(C)[C@@H](CC(C)C)C(=O)O[C@@H]4C)c3nc-2c(C(=O)N[C@@H]2C(=O)N[C@H](C(C)C)C(=O)N3CCC[C@H]3C(=O)N(C)CC(=O)N(C)[C@@H](CC(C)C)C(=O)O[C@@H]2C)c(N)c1=O`, for which the results for the MIC against Bacillus subtilis and against Staphylococcus aureus were 0.2 mg/L (≈ 0.156 µM) and 0.5 mg/L (≈ 0.39 µM), respectively.

Turning to `Cc1c2oc3c(C)ccc(C(=O)N[C@@H]4C(=O)N[C@H](C(C)C)C(=O)N5CCC[C@H]5C(=O)N(C)CC(=O)N(C)[C@@H](C(C)C)C(=O)O[C@@H]4C)c3nc-2c(C(=O)N[C@@H]2C(=O)N[C@H](C(C)C)C(=O)N3CCC[C@H]3C(=O)N(C)CC(=O)N(C)[C@@H](C(C)C)C(=O)O[C@@H]2C)c(N)c1=O` [DACTINOMYCIN] (I: T[dV]P[Sar][NMeV] / II: T[dV]P[Sar][NMeV]; ester I:1-I:C, II:1-II:C; linker I:N-II:N via Actinocin(1to9)), the figures for the MIC against Bacillus subtilis and against Staphylococcus aureus were 0.09 mg/L (≈ 0.0717 µM) and 0.25 mg/L (≈ 0.199 µM), respectively. Also, in the test with Mus musculus, the T/C was found to be 165.
